From ChEMBL document CHEMBL5329145, “Antileishmanial evaluation of triazole-butenolide conjugates: design, synthesis, in vitro screening, SAR and in silico ADME predictions” (RSC Med Chem, 2023)
Calls of active or inactive are those of the source. The calls are words filed in the database; no cut-off is given here.

What was measured:
[1] = tested on: Leishmania donovani; assay: Antileishmanial activity against Leishmania donovani MHOM/IN/80/Dd8 amastigotes infected in mouse J774.A1 cells assessed as inhibition of amastigotes growth incubated for 48 hrs by Steady-Glo reagent based luminescence analysis; type: functional, organism-based; details: for IC50: MHOM/IN/80/Dd8, J774.A1, 48 h
How it was run: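 J774A cells (2×10⁵ per well, RPMI-1640 with 15% FCS) incubated 24 h at 37 °C in CO2, then infected with stationary-phase luciferase promastigotes (2×10⁶ per well) to give amastigotes. Compound added in fresh medium for 48 h at 37 °C. Medium replaced by PBS, Steady-Glo luminescence read, % inhibition vs untreated. IC50 by probit analysis, mean ± SD of three assays.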

[2] = tested on: Leishmania donovani; assay: Antileishmanial activity against Leishmania donovani MHOM/IN/80/Dd8 promastigotes transfected with luciferase reporter gene assessed as inhibition of promastigotes growth incubated for 72 hrs by Steady-Glo reagent based luminescence analysis; type: functional, organism-based; details: for IC50: MHOM/IN/80/Dd8, 72 h
How it was run: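 Luciferase-transgenic L. donovani promastigotes kept under G418 (20 μg mL⁻¹) in Medium 199 with 10% FCS at 25 ± 1 °C. Late-log cells seeded at 5×10⁵ per well with serial dilutions in DMSO for 72 h, DMSO controls run alongside. Luminescence read with Steady-Glo. % inhibition = (N−n)/N×100 vs untreated. IC50 by probit analysis, mean ± SD of three assays.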

[3] = Selectivity index, ratio of CC50 for cytotoxicity against mouse J774.A1 cells to IC50 for antileishmanial activity against Leishmania donovani MHOM/IN/80/Dd8 amastigotes infected in mouse J774.A1 cells; type: toxicity, cell-based; details: read-out: Ratio CC50/IC50
How it was run: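 SI = CC50 in J774A cells (MTT, 48 h) divided by IC50 against intracellular amastigotes (luciferase, 48 h). Both values are means of three independent assays.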

[4] = Cytotoxicity against mouse J774.A1 cells assessed as reduction in cell growth incubated for 48 hrs by MTT assay; type: toxicity, cell-based
How it was run: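 J774A cells seeded at 0.2 million per well, incubated overnight at 37 °C with 5% CO2, then exposed to compound dilutions in DMSO (DMSO controls) for 48 h. Viability by MTT formazan, OD at 600 nm against blank. CC50 is the concentration giving 50% viability loss vs medium-only cells, from probit analysis. Mean ± SD of three assays.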

[5] = Stability of compound in simulated physiological fluid assessed as compound remaining at pH 7.4 measured for 120 mins by LC-MS analysis; type: physicochemical; details: read-out: Stability
How it was run: (§1)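 Simulated fluids prepared to USP (SGF pH 1.2, SIF pH 6.8, SPF pH 7.4) and hamster plasma pre-incubated at 37 ± 2 °C for 15 min in a shaking water bath, then spiked with compound. Aliquots taken at intervals up to 120 min, quenched with acetonitrile, vortexed and centrifuged. Remaining analyte quantified by LC-MS/MS.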

[6] = Stability of compound in golden hamster plasma assessed as compound remaining measured for 120 mins by LC-MS analysis; type: ADME, cell-free, Mesocricetus auratus; details: read-out: Stability; how it was run: as §1
[7] = tested on: Plasmodium falciparum; assay: Antimalarial activity against Plasmodium falciparum 3D7; type: functional, organism-based
[8] = Stability of compound in simulated gastric fluid assessed as parent compound remaining at pH 1.2 measured for 120 mins by LC-MS/MS analysis; type: ADME; details: read-out: Stability; how it was run: as §1
[9] = Stability of compound in simulated intestinal fluid assessed as parent compound remaining at pH 6.8 measured for 120 mins by LC-MS/MS analysis; type: ADME; details: read-out: Stability; how it was run: as §1
[10] = Clearance in golden hamster at 50 mg/kg, po measured after 5 mins to 24 hrs by LC-MS/MS analysis; type: ADME, organism-based, Mesocricetus auratus; details: in vivo, time 5-1440 min
How it was run: (§2)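 Golden hamsters fasted before dosing, oral 50 mg kg⁻¹. Retro-orbital blood drawn under anesthesia from 5 min to 24 h, spun at 6000g for 20 min, plasma stored at -80 °C. Protein precipitation with acetonitrile containing carbamazepine IS (3 ng mL⁻¹). LC-MS/MS on C18 column, isocratic 90% acetonitrile, positive mode, transition m/z 375.2/198.3. Parameters from non-compartmental analysis.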

[11] = MRT in golden hamster at 50 mg/kg, po measured after 5 mins to 24 hrs by LC-MS/MS analysis; type: ADME, organism-based, Mesocricetus auratus; details: in vivo, time 5-1440 min; how it was run: as §2
[12] = AUC in golden hamster at 50 mg/kg, po measured after 5 mins to 24 hrs by LC-MS/MS analysis; type: ADME, organism-based, Mesocricetus auratus; set-up: time lower 5 min, dose 50 mg/kg, time upper 1440 min, route po; details: in vivo; how it was run: as §2
[13] = Volume of distribution in golden hamster at 50 mg/kg, po measured after 5 mins to 24 hrs by LC-MS/MS analysis; type: ADME, organism-based, Mesocricetus auratus; details: in vivo, time 5-1440 min; how it was run: as §2
[14] = Cmax in golden hamster at 50 mg/kg, po measured after 5 mins to 24 hrs by LC-MS/MS analysis; type: ADME, organism-based, Mesocricetus auratus; set-up: dose 50 mg/kg, time upper 1440 min, time lower 5 min, route po; details: in vivo; how it was run: as §2
[15] = Tmax in golden hamster at 50 mg/kg, po measured after 5 mins to 24 hrs by LC-MS/MS analysis; type: ADME, organism-based, Mesocricetus auratus; details: in vivo, time 5-1440 min; how it was run: as §2
[16] = Half life in golden hamster at 50 mg/kg, po measured after 5 mins to 24 hrs by LC-MS/MS analysis; type: ADME, organism-based, Mesocricetus auratus; details: in vivo, time 5-1440 min; how it was run: as §2
[17] = tested on: Brugia malayi; assay: Antifilarial activity against Brugia malayi assessed as reduction in worm viability by measuring inhibition of MTT reduction at 50 to 100 uM incubated for 24 hrs by MTT assay relative to control; type: functional; details: dose 50-100 µM

| Compound | IC50 [2] | selectivity ratio [3] | CC50 at 48 h [4] | IC50 [1] | also measured |
| --- | --- | --- | --- | --- | --- |
| CCCCc1ccc(-n2cc(CNC3=C(Cl)C(=O)OC3O)nn2)cc1 (stereo not given) | ≥ 50 µM | – | – | – | inhibition [1]: inactive |
| O=C1OC(O)C(NCc2cn(-c3cccc(C(F)(F)F)c3)nn2)=C1Cl (stereo not given) | 32.4 µM | 12.1 | 102 µM | 8.45 µM | – |
| O=C1OC(O)C(NCc2cn(-c3ccc(F)c(F)c3)nn2)=C1Cl (stereo not given) | ≥ 50 µM | 20.5 | 172 µM | 8.4 µM | remaining at 2 h [5]: ≥ 70%; remaining at 2 h [6]: ≥ 70%; IC50 [7]: 3.65 µM; remaining at 2 h [8]: ≥ 70%; remaining at 2 h [9]: ≥ 70%; CL/F [10]: 207 mL/min/kg; MRT [11]: 3.64 h; AUC [12]: 4500 ng·h/mL; Vd [13]: 38.15 L/kg; Cmax [14]: 1110 ng/mL; Tmax [15]: 2 h; half-life [16]: 2.15 h |
| O=C1OC(O)C(NCc2cn(-c3ccccc3)nn2)=C1Cl (stereo not given) | ≥ 50 µM | – | – | – | inhibition [1]: inactive |
| COc1ccc(-n2cc(CNC3=C(Cl)C(=O)OC3O)nn2)cc1OC (stereo not given) | – | – | – | – | inhibition [1]: inactive; inhibition [2]: inactive |
| O=C1OC(O)C(NCc2cn(-c3ccccc3[N+](=O)[O-])nn2)=C1Cl (stereo not given) | ≥ 50 µM | – | – | ≥ 25 µM | – |
| CCc1ccc(-n2cc(CNC3=C(Cl)C(=O)OC3O)nn2)cc1 (stereo not given) | ≥ 50 µM | – | – | – | inhibition [1]: inactive |
| CC(C)c1ccc(-n2cc(CNC3=C(Cl)C(=O)OC3O)nn2)cc1 (stereo not given) | – | – | – | ≥ 50 µM | inhibition [2]: inactive |
| O=C1OC(O)C(NCc2cn(-c3ccc(F)c(Cl)c3)nn2)=C1Cl (stereo not given) | 35.5 µM | 7.38 | 78 µM | 10.6 µM | – |
| Cc1ccc(-n2cc(CNC3=C(Cl)C(=O)OC3O)nn2)cc1F (stereo not given) | ≥ 50 µM | – | – | ≥ 20 µM | inhibition (INH) [17]: 66% |
| O=C1OC(O)C(NCc2cn(-c3ccc(Cl)c(Cl)c3)nn2)=C1Cl (stereo not given) | 34.1 µM | 9.75 | 84.2 µM | 8.63 µM | inhibition (INH) [17]: 52% |
| O=C1OC(O)C(NCc2cn(-c3ccccc3Oc3ccccc3)nn2)=C1Cl (stereo not given) | ≥ 50 µM | – | – | ≥ 20 µM | IC50 [7]: 4.65 µM |
| O=C1OC(O)C(NCc2cn(-c3ccc4c(c3)OCO4)nn2)=C1Cl (stereo not given) | ≥ 50 µM | – | – | ≥ 50 µM | IC50 [7]: 4.34 µM; inhibition (INH) [17]: 52% |
| Cc1cc(C)c(-n2cc(CNC3=C(Cl)C(=O)OC3O)nn2)c(C)c1 (stereo not given) | ≥ 50 µM | – | – | ≥ 20 µM | – |
| C#CCNC1=C(Cl)C(=O)OC1O (stereo not given) | ≥ 50 µM | 8.56 | 97.2 µM | 11.3 µM | inhibition (INH) [17]: 65% |
| O=C1OC(O)C(NCc2cn(-c3ccc(F)c(C(F)(F)F)c3)nn2)=C1Cl (stereo not given) | 30.6 µM | 15 | 136 µM | 9.02 µM | – |
| O=C1OC(O)C(NCc2cn(-c3ccc(Cl)cc3)nn2)=C1Cl (stereo not given) | ≥ 50 µM | – | – | ≥ 50 µM | – |
| CCCCCCCCCCCCCCCCOP(=O)([O-])OCC[N+](C)(C)C [MILTEFOSINE] | – | 5.53 | 52.1 µM | 9.42 µM | – |
| Cc1ccc(C)c(-n2cc(CNC3=C(Cl)C(=O)OC3O)nn2)c1 (stereo not given) | ≥ 50 µM | – | – | ≥ 50 µM | IC50 [7]: 4.57 µM |
| COc1ccc(-n2cc(CNC3=C(Cl)C(=O)OC3O)nn2)cc1 (stereo not given) | ≥ 50 µM | – | – | ≥ 25 µM | IC50 [7]: 4.9 µM |
| CC(C)(C)c1ccc(-n2cc(CNC3=C(Cl)C(=O)OC3O)nn2)cc1 (stereo not given) | ≥ 50 µM | – | – | ≥ 25 µM | IC50 [7]: 4.4 µM |
| O=C1OC(O)C(NCc2cn(-c3ccc(F)cc3)nn2)=C1Cl (stereo not given) | ≥ 50 µM | – | – | – | IC50 [7]: 4.42 µM; inhibition [1]: inactive |
| Cc1ccc(-n2cc(CNC3=C(Cl)C(=O)OC3O)nn2)cc1C (stereo not given) | 32.5 µM | 9.27 | 93.5 µM | 10.1 µM | inhibition (INH) [17]: 52% |
| Cc1ccc(-n2cc(CNC3=C(Cl)C(=O)OC3O)nn2)cc1 (stereo not given) | ≥ 50 µM | – | – | – | inhibition [1]: inactive |
| COc1cc(-n2cc(CNC3=C(Cl)C(=O)OC3O)nn2)cc(OC)c1OC (stereo not given) | ≥ 100 µM | 7.5 | 84.8 µM | 11.3 µM | – |
